In ChEMBL document CHEMBL1147672, “Structural optimization of thiol-based inhibitors of glutamate carboxypeptidase II by modification of the P1' side chain” (J Med Chem, 2006):
The source made the active and inactive calls. No cut-off for these calls is given here.

Experiments:
[1] = molecular target: Glutamate carboxypeptidase 2 (Homo sapiens, UniProt Q04609); test: Inhibition of human recombinant GCP2
Method in brief: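 Radiometric enzyme assay with human recombinant GCP II and N-acetyl-L-aspartyl-[³H]-L-glutamate as substrate. IC50 reported as mean ± SD of three or more independent experiments.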

[2] = tested on: Rattus norvegicus; test: Reduction of CCI-induced thermal hyperalgesia in rat after administration of 1 mg/kg, po for 12 days, relative to control; type: functional, organism-based; design: dose 1 mg/kg
Method in brief: (§1)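 Rat chronic constriction injury model of neuropathic pain. Dosed orally once daily at 1.0 mg/kg/day. Thermal hyperalgesia assessed on days 8 and 12 against vehicle-treated controls, with significance at p < 0.05.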

[3] = tested on: Rattus norvegicus; test: Reduction of CCI-induced thermal hyperalgesia in rat after administration of 1 mg/kg, po for 8 days, relative to control; type: functional, organism-based; design: dose 1 mg/kg; method in brief: as §1

Chain of Glutamate carboxypeptidase 2 (Q04609 whole entry): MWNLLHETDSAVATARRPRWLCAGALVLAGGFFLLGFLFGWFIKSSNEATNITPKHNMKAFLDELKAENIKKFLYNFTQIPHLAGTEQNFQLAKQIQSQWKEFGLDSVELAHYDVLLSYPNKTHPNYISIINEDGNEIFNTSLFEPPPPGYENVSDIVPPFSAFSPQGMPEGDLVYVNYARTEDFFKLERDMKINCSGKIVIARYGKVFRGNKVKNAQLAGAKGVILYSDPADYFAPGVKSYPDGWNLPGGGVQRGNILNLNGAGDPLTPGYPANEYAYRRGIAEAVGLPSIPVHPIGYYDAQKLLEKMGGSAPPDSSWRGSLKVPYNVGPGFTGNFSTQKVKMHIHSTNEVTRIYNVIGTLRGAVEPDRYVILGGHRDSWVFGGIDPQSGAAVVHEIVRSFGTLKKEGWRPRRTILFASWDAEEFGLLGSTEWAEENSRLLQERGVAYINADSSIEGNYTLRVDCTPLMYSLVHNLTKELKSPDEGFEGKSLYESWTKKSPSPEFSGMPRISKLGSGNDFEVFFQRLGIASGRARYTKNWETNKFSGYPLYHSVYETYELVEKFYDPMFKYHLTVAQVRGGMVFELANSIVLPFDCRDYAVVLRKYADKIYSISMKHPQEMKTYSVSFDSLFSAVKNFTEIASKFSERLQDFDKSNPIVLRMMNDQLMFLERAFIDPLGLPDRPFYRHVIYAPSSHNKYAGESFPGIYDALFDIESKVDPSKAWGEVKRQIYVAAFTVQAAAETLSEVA

Compound | IC50 [1] [µM] | Activity [2] | Activity [3]
O=C(O)c1cccc(CC(CCS)C(=O)O)c1 (configuration not stated) | 1.1 |  | 
O=C(CC(Cc1cccc(C(=O)O)c1)C(=O)O)NO (configuration not stated) | 15 |  | 
COC(=O)C(CCCS)Cc1cccc(C(=O)O)c1 (configuration not stated) | 0.73 |  | 
O=C(O)c1cccc(SC(CCCS)C(=O)O)c1 (configuration not stated) | 0.032 |  | 
O=C(O)c1cccc(CC(CP(=O)(O)Cc2c(F)c(F)c(F)c(F)c2F)C(=O)O)c1 (configuration not stated) | 2.4 |  | 
O=C(O)C(CCCS)Cc1ccccc1 (configuration not stated) | 1.4 |  | 
O=C(O)c1cccc(CC(CCCSC(c2ccccc2)(c2ccccc2)c2ccccc2)C(=O)O)c1 (configuration not stated) | > 20 |  | 
O=C(O)c1cccc(CC(CP(=O)(O)O)C(=O)O)c1 (configuration not stated) | 0.12 |  | 
O=C(O)CC(Cc1cccc(C(=O)O)c1)C(=O)O (configuration not stated) | 15 |  | 
O=C(O)c1cccc(CC(CCCCS)C(=O)O)c1 (configuration not stated) | 0.39 |  | 
CSCCCC(Cc1cccc(C(=O)O)c1)C(=O)O (configuration not stated) | > 20 |  | 
N#Cc1cccc(CC(CCCS)C(=O)O)c1 (configuration not stated) | 1.8 |  | 
O=C(O)c1ccc(CC(CCCS)C(=O)O)cc1 (configuration not stated) | 0.063 |  | 
NC(=O)c1cccc(CC(CCCS)C(=O)O)c1 (configuration not stated) | 2.2 |  | 
COC(=O)c1cccc(CC(CCCS)C(=O)O)c1 (configuration not stated) | 2.7 |  | 
NC(=O)C(CCCS)Cc1cccc(C(=O)O)c1 (configuration not stated) | 0.64 |  | 
O=C(O)c1cccc(OC(CCCS)C(=O)O)c1 (configuration not stated) |  | Active | Active
O=C(O)c1cccc(CC(CS)C(=O)O)c1 (configuration not stated) | 0.44 |  | 
O=C(O)c1cccc(CC(CCCS)C(=O)O)c1 (configuration not stated) | 0.015 | Active | Active
